Measurements published in ChEMBL document CHEMBL1212911, “Identification of potent and selective amidobipyridyl inhibitors of protein kinase D” (J Med Chem, 2010).
pEC50, pIC50: −log10 of the molar value.

Experiments:
[1] = target: T1, Serine/threonine-protein kinase D2 (Homo sapiens, UniProt Q9BZL6); experiment: Inhibition of PKD2 by TR-FRET assay
T1 sequence (Q9BZL6 whole entry): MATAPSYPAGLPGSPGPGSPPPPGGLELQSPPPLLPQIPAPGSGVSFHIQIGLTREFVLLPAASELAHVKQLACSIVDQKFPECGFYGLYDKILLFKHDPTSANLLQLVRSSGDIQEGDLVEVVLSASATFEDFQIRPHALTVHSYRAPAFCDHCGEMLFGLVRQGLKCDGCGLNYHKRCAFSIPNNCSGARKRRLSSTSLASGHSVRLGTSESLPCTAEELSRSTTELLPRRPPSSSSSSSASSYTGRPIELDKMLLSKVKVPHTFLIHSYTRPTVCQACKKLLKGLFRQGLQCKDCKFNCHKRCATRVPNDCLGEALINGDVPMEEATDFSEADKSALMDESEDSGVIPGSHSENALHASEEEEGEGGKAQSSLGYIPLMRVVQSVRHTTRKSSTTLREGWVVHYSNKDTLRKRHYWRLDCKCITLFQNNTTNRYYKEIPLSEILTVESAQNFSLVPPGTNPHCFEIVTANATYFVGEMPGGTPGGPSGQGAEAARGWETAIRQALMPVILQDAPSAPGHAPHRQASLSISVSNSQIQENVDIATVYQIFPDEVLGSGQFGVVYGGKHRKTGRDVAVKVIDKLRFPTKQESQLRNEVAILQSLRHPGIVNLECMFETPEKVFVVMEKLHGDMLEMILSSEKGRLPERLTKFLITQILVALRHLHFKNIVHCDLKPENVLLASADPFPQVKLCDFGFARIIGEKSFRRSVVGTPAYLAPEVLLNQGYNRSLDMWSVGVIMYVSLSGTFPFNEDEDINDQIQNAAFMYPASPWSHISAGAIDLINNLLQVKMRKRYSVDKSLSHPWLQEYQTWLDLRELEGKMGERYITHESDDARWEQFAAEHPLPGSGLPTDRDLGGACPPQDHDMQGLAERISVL

[2] = target: T2, Serine/threonine-protein kinase D1 (Homo sapiens, UniProt Q15139); experiment: Inhibition of PKD1 assessed as inhibition of HDAC5 neuclear export
T2 sequence (Q15139 whole entry): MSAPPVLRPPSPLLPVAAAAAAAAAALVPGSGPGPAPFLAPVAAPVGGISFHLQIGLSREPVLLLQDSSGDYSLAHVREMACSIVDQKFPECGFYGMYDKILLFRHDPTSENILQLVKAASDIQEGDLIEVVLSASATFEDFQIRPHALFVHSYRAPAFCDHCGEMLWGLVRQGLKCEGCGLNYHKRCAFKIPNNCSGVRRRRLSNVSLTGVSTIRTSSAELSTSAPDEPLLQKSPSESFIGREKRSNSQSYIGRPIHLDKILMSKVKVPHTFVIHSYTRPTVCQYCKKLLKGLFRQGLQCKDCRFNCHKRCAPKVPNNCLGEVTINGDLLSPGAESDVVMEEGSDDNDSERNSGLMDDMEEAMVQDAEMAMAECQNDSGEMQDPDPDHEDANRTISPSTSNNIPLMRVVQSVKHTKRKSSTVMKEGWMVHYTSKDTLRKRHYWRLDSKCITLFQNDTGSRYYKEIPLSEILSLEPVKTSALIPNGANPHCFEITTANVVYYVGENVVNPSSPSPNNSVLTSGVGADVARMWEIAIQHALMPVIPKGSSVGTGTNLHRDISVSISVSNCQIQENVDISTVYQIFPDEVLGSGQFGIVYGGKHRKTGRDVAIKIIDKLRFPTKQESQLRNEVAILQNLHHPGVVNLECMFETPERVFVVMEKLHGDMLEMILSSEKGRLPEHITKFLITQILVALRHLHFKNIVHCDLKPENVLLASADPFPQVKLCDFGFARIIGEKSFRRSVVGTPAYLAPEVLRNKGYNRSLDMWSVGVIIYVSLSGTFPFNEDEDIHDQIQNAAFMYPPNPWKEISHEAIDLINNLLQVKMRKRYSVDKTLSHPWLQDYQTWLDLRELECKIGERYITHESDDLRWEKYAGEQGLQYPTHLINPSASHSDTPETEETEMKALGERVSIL
Method in brief: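 Neonatal rat ventricular myocytes infected with adenovirus encoding GFP-HDAC5 and plated on gelatin-coated wells. Cells exposed to compound and stimulated with PGF2α for 2 h, then fixed. Cytoplasmic versus nuclear GFP intensity quantified by high-content imaging.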

[3] = target: T2, Serine/threonine-protein kinase D1; experiment: Inhibition of PKD1 by TR-FRET assay
Method in brief: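 Full-length wild-type PKD1 expressed and purified from Sf9 cells, 0.2 μg/mL, in 35 mM Tris-HCl pH 7.5, 5 mM MgCl2, 0.02% Tween-20, 20 μM ATP, 1 mM DTT. Reaction started with 2 μM biotinylated syntide-2 and run 50 min at room temperature. Stopped with EDTA plus europium anti-rabbit IgG, anti-phospho-syntide-2 antibody and streptavidin-APC. LANCE TR-FRET 665/615 ratio read after 1 h. 11-point curves in triplicate gave IC50.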

[4] = Cmax in rats after 5 mg/kg oral dose; format: ADME, organism-based; design: dose 5 mg/kg, route oral; settings: Sprague-Dawley, rat, in vivo
[5] = Half life in rats after 2 mg/kg intravenous dose; format: ADME, organism-based; design: dose 2 mg/kg, route intravenous; settings: Sprague-Dawley, rat, in vivo
Method in brief: (§1)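 Rats dosed iv 2 mg/kg (n = 2) or po 5 mg/kg (n = 3) in 10% NMP, 10% Cremophor, 80% pH 4.63 buffer. PK parameters derived from iv dosing, reported as mean ± SD.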

[6] = AUC (0 to 8 hrs) in Sprague-Dawley rat at 5 mg/kg, po; format: ADME, organism-based; design: time < 8 hr, dose 5 mg/kg, route oral; settings: plasma
[7] = Oral bioavailability in Sprague-Dawley rat at 5 mg/kg; format: ADME, organism-based; settings: in vivo; method in brief: as §1
[8] = Volume of distribution at steady state in Sprague-Dawley rat at 2 mg/kg, iv and 5 mg/kg, po; format: ADME, organism-based; settings: in vivo, read-out: Vdss; method in brief: as §1
[9] = Clearance in Sprague-Dawley rat at 2 mg/kg, iv and 5 mg/kg, po; format: ADME, organism-based; settings: in vivo; method in brief: as §1

SMILES | pIC50 [1] | pEC50 [2] | pIC50 [3] | Cmax [4] [nM] | half-life [5] [h] | AUC(0-t) at 8 h [6] [µM·h] | bioavailability [7] [%] | Vd [8] [L/kg] | clearance [9] [mL/min/kg]
NC(=O)c1cc(-c2ccnc(Nc3ccccc3)c2)nc(N2CCNCC2)c1 | 9.00 | 7.62 | 9.00 |  |  |  |  |  | 
FC(F)c1cc(-c2ccnc(NC3CCCCC3)c2)nc(N2CCNCC2)c1 | 7.12 | 6.25 | 7.77 |  |  |  |  |  | 
c1cc(-c2cc(-c3cn[nH]c3)cc(N3CCNCC3)n2)cc(NC2CCOCC2)n1 | 8.70 | 6.63 | > 9.00 |  |  |  |  |  | 
CC(C)Nc1cc(-c2cc(-c3cn[nH]c3)cc(N3CCNCC3)n2)ccn1 | 8.70 | 7.04 | > 9.00 |  |  |  |  |  | 
Cn1ccc(Nc2cc(-c3cc(C(N)=O)cc(N4CCNCC4)n3)ccn2)n1 | 8.15 | 6.17 | 9.00 |  |  |  |  |  | 
N#Cc1cc(-c2ccnc(Nc3ccccc3)c2)nc(N2CCNCC2)c1 | 7.46 | 6.42 | 8.30 | 231 | 3.1 | 1.1 | 18 | 7.8 | 31
c1cc(-c2cc(-c3cn[nH]c3)cc(N3CCNCC3)n2)cc(NC2CCCCC2)n1 | 9.00 | 7.77 | > 9.00 |  |  |  |  |  | 
O=C1NCc2c1cc(-c1ccnc(NC3CCCCC3)c1)nc2N1CCNCC1 |  | < 6.00 | 7.46 | 31 | 6.2 | 0.1 | 5 | 35 | 86
CC(C)Nc1cc(-c2cc(C(N)=O)cc(N3CCNCC3)n2)ccn1 | 8.10 | 6.36 | 9.00 |  |  |  |  |  | 
Cn1ccc(Nc2cc(-c3cc(C#N)cc(N4CCNCC4)n3)ccn2)n1 | 7.17 | 6.37 |  |  |  |  |  |  | 
C[C@H]1CN(c2cc(C(N)=O)cc(-c3ccnc(NC4CCCCC4)c3)n2)CCN1 | 7.07 | 6.08 | 8.10 |  |  |  |  |  | 
c1cc(-c2cc(-c3cc[nH]n3)cc(N3CCNCC3)n2)cc(NC2CCCCC2)n1 | 7.21 | 6.15 | 8.40 |  |  |  |  |  | 
CCNc1cc(-c2cc(C(N)=O)cc(N3CCNCC3)n2)ccn1 | 7.51 | < 6.00 | 8.40 |  |  |  |  |  | 
NC(=O)c1cc(-c2ccnc(Nc3ccccc3Cl)c2)nc(N2CCNCC2)c1 | 8.10 | 6.32 | 9.00 |  |  |  |  |  | 
NC(=O)c1cc(-c2ccnc(NC3CCOCC3)c2)nc(N2CCNCC2)c1 | 8.05 | < 6.00 | 9.00 |  |  |  |  |  | 
NC(=O)c1cc(-c2ccnc(NC3CCCCC3)c2)nc(N2CCOCC2)c1 |  |  | < 6.00 |  |  |  |  |  | 
NCC1CCN(c2cc(C(N)=O)cc(-c3ccnc(NC4CCCCC4)c3)n2)CC1 | 6.67 | < 6.00 | 7.34 |  |  |  |  |  | 
NC(=O)c1cc(-c2ccnc(NC3CCCC3)c2)nc(N2CCNCC2)c1 | 7.23 | 6.69 | 8.22 |  |  |  |  |  | 
O=C1NCc2c1cc(N1CCNCC1)nc2-c1ccnc(NC2CCCCC2)c1 |  | 6.94 | 9.00 |  |  |  |  |  | 
CN1CCN(c2cc(C(N)=O)cc(-c3ccnc(NC4CCCCC4)c3)n2)CC1 | 6.62 | 6.12 | 7.60 |  |  |  |  |  | 
NC(=O)c1cc(N[C@@H]2CCNC2)nc(-c2ccnc(NC3CCCCC3)c2)c1 | 7.74 | < 6.00 | 8.70 |  |  |  |  |  | 
FC(F)(F)c1cc(-c2ccnc(NC3CCCCC3)c2)nc(N2CCNCC2)c1 |  | 6.47 |  | 251 |  | 0.73 | 31 |  | 
C[C@@H]1CN(c2cc(C(N)=O)cc(-c3ccnc(NC4CCCCC4)c3)n2)CCN1 |  | 6.17 |  |  |  |  |  |  | 
NC(=O)c1cc(-c2ccnc(NC3CCCCC3)c2)nc(N2CCCC(N)C2)c1 (centres undefined) | 6.77 | < 6.00 | 7.85 |  |  |  |  |  | 
CC1(C)CN(c2cc(C(N)=O)cc(-c3ccnc(NC4CCCCC4)c3)n2)CCN1 | 6.37 | < 6.00 | 7.26 |  |  |  |  |  | 
NC(=O)c1cc(N[C@H]2CCNC2)nc(-c2ccnc(NC3CCCCC3)c2)c1 | 6.27 | < 6.00 | 7.17 |  |  |  |  |  | 
